Key:
[1] = Displacement of 2-[125I]iodomelatonin from human MT2 receptor expressed in […] NIH3T3 cells after 90 mins; format: cell-based
Summary of the method: (§1)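 Competition binding on membranes from NIH3T3 cells expressing the cloned human receptor (5−10 μg protein per tube). Incubation with 100 pM 2-[¹²⁵I]iodomelatonin for 90 min at 37 °C in 50 mM Tris-HCl, pH 7.4. Melatonin was tested at 10⁻¹⁰−10⁻⁶ M; nonspecific binding was defined with 10 μM melatonin. IC₅₀ came from nonlinear fitting and was converted to pKi by Cheng−Prusoff; values are means of ≥3 independent duplicate determinations.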

[2] = Partial agonist activity at human MT1 receptor expressed in […] NIH3T3 cells after 30 mins by [35S]GTPgammaS binding assay relative to melatonin; format: functional
[3] = Partial agonist activity at human MT2 receptor expressed in […] NIH3T3 cells after 30 mins by [35S]GTPgammaS binding assay relative to melatonin; format: functional
[4] = Displacement of 2-[125I]iodomelatonin from human MT1 receptor expressed in […] NIH3T3 cells after 90 mins; format: cell-based; summary of the method: as §1
[5] = Antagonist activity at human MT1 receptor expressed in […] NIH3T3 cells after 30 mins by [35S]GTPgammaS binding assay relative to melatonin; format: functional
[6] = Antagonist activity at human MT2 receptor expressed in […] NIH3T3 cells after 30 mins by [35S]GTPgammaS binding assay relative to melatonin; format: functional

Row | Structure (SMILES) | pKi [1] | Intrinsic activity [2] | Intrinsic activity [3] | pKi [4] | Intrinsic activity [5] | Intrinsic activity [6]
1 | CCC(=O)N[C@H]1Cc2ccccc2[C@H](c2ccccc2)C1 (racemic) | 8.06 | 0.41 | 0.4 | 6.65 | – | –
2 | CCC(=O)NC1=Cc2ccccc2C(c2ccccc2)C1 (racemic) | 7.43 | – | 0.59 | 7.3 | 0.14 | –
3 | CCC(=O)NCC1=Cc2ccccc2C(c2ccccc2)C1 (racemic) | 8.46 | – | – | 7.69 | 0.01 | 0.02
4 | CCC(=O)N[C@H]1Cc2ccccc2[C@@H](c2ccccc2)C1 | 7.01 | – | – | 6.59 | 0.06 | 0.11
5 | CCC(=O)N[C@@H]1Cc2ccccc2[C@H](c2ccccc2)C1 | 9.26 | – | 0.45 | 7.02 | 0.15 | –
6 | CCC(=O)N[C@@H]1Cc2ccccc2[C@@H](c2ccccc2)C1 | 6.1 | – | – | 5.67 | -0.23 | -0.14
7 | CCC(=O)NC1=Cc2c(OC)cccc2C(c2ccccc2)C1 (racemic) | 7.11 | 0.32 | 0.49 | 6.74 | – | –
8 | CCC(=O)N[C@@H]1Cc2c(Br)cccc2[C@H](c2ccccc2)C1 (racemic) | 10.85 | 0.49 | 0.65 | 7.99 | – | –
9 | CCC(=O)N[C@@H]1Cc2ccccc2[C@H](c2ccccc2)C1 (racemic) | 9.16 | – | 0.46 | 7.12 | 0.23 | –
10 | CCC(=O)N[C@H]1Cc2c(OC)cccc2[C@H](c2ccccc2)C1 (racemic) | 9.71 | – | – | 7.04 | 0.02 | 0.21
11 | CCC(=O)N[C@@H]1Cc2c(OC)cccc2[C@H](c2ccccc2)C1 (racemic) | 10.22 | – | 0.44 | 7.83 | 0.2 | –
12 | CCC(=O)N[C@H]1Cc2ccccc2[C@H](c2ccccc2)C1 | 8.02 | 0.33 | 0.48 | 6.89 | – | –

— ChEMBL document CHEMBL1944504, “Toward the definition of stereochemical requirements for MT2-selective antagonists and partial agonists by studying 4-phenyl-2-propionamidotetralin derivatives” (J Med Chem, 2011)
